This note sets out measurements from ChEMBL document CHEMBL3351603, “Design of a hydrogen peroxide-activatable agent that specifically targets cancer cells” (Bioorg Med Chem, 2014).

The nature of data set [1]: Cytotoxicity against human MA9.3 cells after 48 hrs by MTT assay. It is filed as functional, cell-based. The procedure, abridged:
(§1)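 Cells seeded at 4 × 10^4/well and held overnight at 37°C. Exposed 48 h to freshly dissolved compound. Cells were then pelleted, the medium replaced with fresh medium holding MTT (5 mg/mL stock), and incubated 4 h. Formazan dissolved in DMSO and read at 575 nm. IC50 from a four-parameter sigmoid fit. Triplicates, assay run twice. MA9.3RAS (MLL-AF9 + NrasG12D-transformed CD34+ cells) grown in IMDM with 20% bovine calf serum. Cord-blood CD34+ cells grown in the same medium plus SCF, IL-3, IL-6, Flt-3L and TPO.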

The nature of data set [2]: Selectivity ratio of IC50 for human primary CD34+ blood stem cells to IC50 for human MA9.3 cells. Particulars: primary CD34+ blood stem cells versus MA9.3 cells, read-out: Ratio IC50.
Data set [3] is described as follows: Cytotoxicity against human CD34-positive blood stem/progenitor cells after 48 hrs by MTT assay. It is filed as cell-based. The method in brief:
as §1

The species entered for a further data set is Homo sapiens. The experiment in a line: Decrease in ROS level in human MA9.3 cells at 20 uM DCF fluorescence assay. Format: functional, cell-based. Particulars: TDE = time-dependent effect. The method in brief:
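Actively growing MA9.3RAS cells suspended in 1× HBSS at 4×10^5 cells/ml. DCF-DA added to 10 μM final, with HBSS alone as blank. Compound added in HBSS to 20 μM final. Plate held at 37°C and fluorescence (ex 485/em 535 nm) read every 15 min for 1 h, with light exposure limited. Mean ± SD of six replicates, unpaired t-test.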

Data set [4] can be described thus: Decrease in ROS level in human MA9.3 cells assessed as fluorescence intensity at 20 uM DCF fluorescence assay (reference value: 1.06 +/- 0.13 no_unit). It is filed as functional.
Data set [5] is described as follows: Decrease in KEAP1 protein expression in human MA9.3 cells at 20 uM after 24 hrs relative to control.

Compound `CCCN(C)CC(=O)Nc1cc(O)ccc1O` came in with an IC50 in data set [1] of 18 µM.

In data set [1], `O=C(COc1ccccc1)Nc1cc(O)ccc1O` registered an IC50 of 3 µM.

Compound `O=C(CO)Nc1cc(O)ccc1O` had an IC50 in data set [1] of 12 µM.

In data set [1], `CN(CC(=O)Nc1ccccc1O)c1ccccc1` yielded an IC50 of more than 100 µM.

On to `COc1cc(/C=C/C(=O)N2CCC=CC2=O)cc(OC)c1OC` [PIPLARTINE], for which the selectivity ratio in data set [2] was determined as 3.7. The same compound showed a half-maximal inhibitory concentration (IC50) in data set [1] of 2 µM.

In the case of `CN(CC(=O)Nc1cc(O)ccc1O)C1CCCCC1`, in data set [2], the selectivity ratio came out at 3.8. Also, the IC50 in data set [1] is 9 µM.

In turn, `NC1=CC(=O)C=CC1=O` returned an IC50 in data set [1] of 16 µM.

For the compound `O=C(CNc1ccccc1)Nc1cc(O)ccc1O`, the IC50 in data set [1] came to 13 µM.

Turning to `C=C1C(=O)O[C@@H]2[C@H]3O[C@]3(C)CC/C=C(\C)CC[C@@H]12`, the selectivity ratio in data set [2] came to 2.1. The compound also displayed an IC50 in data set [1] of 3 µM.

On to `CN(CC(=O)Nc1cc(O)ccc1O)c1ccccc1`, for which, in data set [2], the selectivity ratio was 2. The midpoint of inhibition in data set [1], the IC50, lay at 6 µM.

On to `O=C(CNC1CCCCC1)Nc1cc(O)ccc1O`, for which the Activity result in data set [3] was “Non-toxic”; in the data set filed under Homo sapiens, “tde”. Besides, in data set [2], the selectivity ratio was determined as 11.5. Besides, the IC50 in data set [1] is 2 µM. The Flu intensity in data set [4] is 4.31. Moreover, the Ratio in data set [5] amounted to 0.65.

`O=C(CSc1ccccc1)Nc1cc(O)ccc1O` gave an IC50 in data set [1] of 5 µM.

For `CN(CC(=O)Nc1cccc(O)c1)c1ccccc1`, the IC50 in data set [1] was more than 100 µM.

Consider `CN(CC(=O)NC1=CC(=O)C=CC1=O)c1ccccc1`, for which inhibition in data set [1] was half-maximal at 21 µM (IC50).

`COc1ccc(OC)c(NC(=O)CN(C)c2ccccc2)c1` displayed an IC50 in data set [1] of more than 100 µM.

In the case of `CC(=O)Nc1cc(O)ccc1O`, in data set [1], the IC50 worked out at 35 µM.
